Pemphigus Ab inh: inhibitors of pemphigus antibody binding to DSG3, primary screen, biochemical, bead-based, flow cytometry, scFv-GFP; DSG3-coupled beads, scFv-anti-DSG3-GFP binding; stronger effect = lower value; binding (percent of control), % at 10 µM; AID 588358, 2011; 310,000 compounds, 0.48% hits;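 active = binding more than 3 SD below its plate's average and above zero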
Neddylation inh: inhibitors of cullin neddylation, primary screen, biochemical, TR-FRET, uHTS, NAE and Ubc12 | NEDD8-conjugating enzyme Ubc12 (Homo sapiens) + NEDD8-activating enzyme E1 regulatory … | AID 651699, 2012 | inhibition, % at 25 µM | 360,000 compounds, 0.58% hits; in the data active = inhibition above about 36%
Efflux pump mplx: inhibitors of Candida efflux pumps in yeast, primary screen, S. cerevisiae, Nile Red, multiplex | S. cerevisiae Candida pump triplex | 330,000 compounds, 0.44% hits | inhibition, % at 10 µM | AID 485275, 2010;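 active = plate passing quality check with inhibition over a set limit, or well fluorescence over plate mean plus 4 SD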;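 note: Nile Red retained in pooled yeast measured as flow cytometry median fluorescence; 0% = buffer negative control and 100% = Enniatin B positive control; higher means more Nile Red kept so more efflux inhibition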
Arr AP2 block: inhibitors of beta-arrestin/AP2 binding, primary screen, biochemical, GPCR trafficking, flow cytometry; FITC-arrestin peptide / GST-AP2 beads; AP2 beta2 appendage carries R879A mutation; inhibition, % at 10 µM; 340,000 compounds, 0.31% hits; AID 504490, 2011;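 active = inhibition above a set limit, near 3 SD of compounds lacking own fluorescence, cut at about 54% in these data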;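 note: plate controls were DMSO wells for no effect and 5 µM unlabelled arrestin peptide for full effect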
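System: GST-AP2 R879A glutathione beads; medium: PBS, Tween 20 0.05%, BSA 0.1%; reagent: fluorescein-tagged arrestin peptide at 50 nM final; schedule: pre-incubation 12 min, peptide binding 1 h, room temperature; detection: flow cytometry, FL1 (488/535 nm); read-out: inhibition as reduced fluorescein signal on beads, percent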
Arr AP2 CP1: inhibitors of arrestin peptide binding to AP2, confirmation, biochemical, cherry pick 1, flow cytometry beads. shares compounds with Arr AP2 block. inhibition, % at 10 µM. GST-AP2 beads, FITC arrestin peptide binding; GST-fused beta2-adaptin appendage, R879A mutant. 1,300 compounds, 2% hits. AID 504908, 2011;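 active = inhibition above a set limit, roughly 3 SD of non-fluorescent compound noise, cut at about 38% in these data; inactive = inhibition at or below that limit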;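 note: loss of bead fluorescence from 50 nM FITC arrestin peptide bound to appendage; 0% = negative control wells and 100% = excess unlabelled arrestin peptide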
GST GSH counter: GST-fluorescein capture on glutathione beads, confirmation, artefact control for arrestin-AP2 inhibitor project, biochemical, cherry pick 1, flow cytometry; shares compounds with Arr AP2 block; GST-fluorescein binding to GSH beads, fluorescence, counter-screen; inhibition, % at 10 µM; 1,300 compounds, 2% hits;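 active = inhibition above 50%, about 3 SD of the inhibition seen with non-fluorescent compounds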;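 note: fluorescein maleimide labelled GST captured on 4 micron glutathione beads; higher means more loss of bead fluorescence from quenching or blocked binding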
An asterisk follows results filed as active; · = no result shown. In the library only some 1.7% were active in any assay of this set; here they are far more common.

SMILES | Pemphigus Ab inh | Neddylation inh | Efflux pump mplx | Arr AP2 block | Arr AP2 CP1 | GST GSH counter
O=C(c1cnn2c(C(F)(F)F)cc(-c3ccccc3)nc12)N1CCCc2ccccc21 | 100 | 1 | 0 | -10 | -8 | -4
O=C(O)Cc1c(C(=O)O)nnn1-c1ccc(Cl)cc1Cl | 110 | -1 | 0 | 0 | · | ·
CC[n+]1c(/C=C/Nc2ccccc2)oc2ccc(OC)cc21 | 155 | -11 | 0 | 58* | -15 | -2
CCN1C(=O)/C(=C\c2ccc(-c3cccc(C(=O)OC)c3)o2)SC1=Nc1ccc(C(=O)O)cc1 | · | · | 0 | · | · | ·
O=C(COC(=O)c1ccc2c(c1)OCO2)Nc1ccccc1F | 101 | 12 | 0 | -12 | · | ·
CCOc1ccc(CCNC(=O)c2oc3c(c2C)-c2[nH]ncc2CC3)cc1OCC | 105 | 16 | 0 | 2 | · | ·
CCc1nnc(NC(=O)CSc2nnc(COc3ccccc3)n2-c2ccc(C)cc2)s1 | · | -16 | 0 | 15 | · | ·
Cn1c(=O)n(C)c2cc(N3CCCCC3)c(NC(=O)c3ccccc3)cc21 | 104 | 7 | 0 | 9 | 5 | 0
Cn1c(N)c(C(=O)COC(=O)c2ccc(C(F)(F)F)cc2)c(=O)n(C)c1=O | 93 | -5 | 0 | -11 | -10 | -4
Cc1cccc(NS(=O)(=O)c2cccc(C(=O)NCC(c3ccco3)N(C)C)c2)c1 (centres undefined) | 122 | 6 | 0 | 16 | · | ·
CCn1c(O)c2ccc(C(=O)N=NC(=O)c3ccccc3)cc2c1O | 113 | -30 | 0 | 58* | 13 | -5
Cc1cc(Cl)ccc1N(CC(=O)NCc1ccc2c(c1)OCO2)S(C)(=O)=O | · | -5 | 0 | 60* | 11 | -3
O=C(NN=Cc1cc(=O)[nH]c(=O)[nH]1)c1ccncc1 | · | -15 | · | -11 | · | ·
CCOC(=O)C1(Cc2cccc(OC)c2)CCN(Cc2ccon2)CC1 | 101 | 2 | 0 | -9 | · | ·
NC(=O)[C@@H]1CCCN1Cc1c(C(=O)N2CCN(C3CCCCC3)CC2)nc2ccccn12 | 100 | 30 | 0 | 54* | 2 | 1
COCCSc1nnc(NS(=O)(=O)c2ccc(C)cc2)s1 | 98 | 1 | 0 | 59* | 3 | -2
CCOC(=O)C1=C(COC(=O)COc2ccc(C(C)=O)cc2)NC(=O)NC1C (centres undefined) | 96 | 6 | 0 | -2 | 5 | 1
Cc1cc(C)cc(N(CC(=O)NCc2ccco2)S(=O)(=O)c2c(C)noc2C)c1 | 105 | -2 | 0 | 5 | · | ·
COC(=O)Nc1c(-c2ccccc2)nc2ccccn12 | 100 | · | 0 | -4 | · | ·
Cc1ccc(NC(=O)c2cc(S(=O)(=O)N3CCOCC3)cn2C)cc1Cl | 98 | -3 | 0 | 0 | · | ·
CN(C)CCCNC(=O)C[C@H]1C[C@H](C(=O)N2CCOCC2)[C@@]2(C)c3[nH]c4cc(CCC(=O)N(C)C)ccc4c3CCN2C1=O | 103 | -1 | 0 | -1 | · | ·
CN(CC(=O)Nc1ccccc1Cl)C(=O)CN1C(=O)NC(c2ccccc2)(c2ccccc2)C1=O | · | -1 | 0 | -9 | · | ·
O=C(Cc1ccc(NC(=O)C2CCN(C(=O)C3CCC3)CC2)cc1)Nc1cccc(C(=O)N2CCCCC2)c1 | 101 | 0 | · | 60* | 5 | -12
COCCNC(=O)C(c1ccc(C)o1)N(C(=O)c1snc(C(N)=O)c1N)c1ccc(C)c(C)c1 (centres undefined) | 98 | 28 | 0 | -4 | · | ·
CN(C)c1ccc(C(=O)/C=C/c2ccc(Br)cc2)cc1 | 94 | -5 | 0 | 98* | 38* | 190*
SMILES | Pemphigus Ab inh | Neddylation inh | Efflux pump mplx | Arr AP2 block | Arr AP2 CP1 | GST GSH counter
CCn1cc(C(=O)N[C@@H](C)C(=O)OC)c(=O)c2cc3c(cc21)OCO3 | 93 | 26 | 0 | 55* | -1 | -5
N#Cc1nc(-c2ccco2)oc1NCc1ccc(F)cc1 | 97 | · | 0 | 72* | -8 | -3
Cc1ccc(OCc2cn3cccnc3n2)cc1 | 134 | 9 | -1 | 67* | -5 | 11
COc1cc(C2Nc3cccc4cccc(c34)N2)cc(OC)c1O | 100 | -10 | 0 | 56* | 17 | 9
CCCCn1c2nc3ccccc3nc2c2c(=O)n(CCC(C)C)cnc21 | 106 | 28 | 0 | 7 | · | ·
CSCCC(NC(=O)c1ccccc1)C(=O)N1CCN(C(C)=O)CC1 (centres undefined) | 105 | -12 | 0 | 18 | · | ·
CC[C@]12c3[nH]c4ccccc4c3CCN1C(=O)C(CC(=O)NCCCn1ccnc1)C[C@@H]2C(=O)N1CCN(C(=O)c2ccco2)CC1 (some centres undefined) | 102 | 0 | 1 | 31 | · | ·
CC1CC(C)CN(CCCNC(=O)c2ccc(CS(=O)(=O)Cc3ccccc3F)o2)C1 (centres undefined) | 107 | -6 | 0 | 59* | -3 | -11
COc1ccc(OCC(=O)NC(=S)Nc2ccc(S(=O)(=O)Nc3cc(C)on3)cc2)cc1 | 98 | 2 | 0 | 40 | · | ·
CCOc1ncccc1C(=O)Nc1cc(S(=O)(=O)N2CCCCC2)ccc1OC | 98 | -145 | 0 | 24 | -5 | 29
COc1ccc(/C=c2\sc3nc(=O)c(C)nn3c2=O)c(OC)c1 | 98 | 0 | 0 | 7 | · | ·
O=C(/C=C/c1ccccc1)NCCS(=O)(=O)N1CCN(c2ccccc2)CC1 | 101 | 4 | 0 | 55* | -4 | -9
COc1ccc(C(=O)Nc2ccc(Oc3nc(C)nc4sc(-c5ccccc5)cc34)cc2)cc1OC | 98 | -88 | 0 | 12 | · | ·
Nc1nnc(SCC(=O)OCC(=O)Nc2ccccc2F)s1 | 94 | 9 | 0 | 57* | -6 | -10
CCOC(=O)C1=C(COC(=O)COc2ccc(C#N)cc2)NC(=O)NC1C (centres undefined) | · | -3 | 0 | 5 | 2 | -3
Cc1c(NS(=O)(=O)c2cccc(C(=O)NCc3ccco3)c2)c(=O)n(-c2ccccc2)n1C | 92 | 12 | · | 95* | 6 | -9
CCCCCc1nc2sc3c(c2c(=O)n1N)CCC3 | 95 | -11 | 0 | 97* | -6 | -3
O=C(CSc1nc2ccccc2c(=O)n1Cc1ccc(F)cc1)NCc1cccs1 | 119 | -51 | 0 | 87* | 24 | 181*
COc1ccc(CN(C)CC(=O)Nc2cc3oc4ccccc4c3cc2OC)c(OC)c1 | 143 | -1 | -1 | 6 | -3 | 2
CCOC(=O)C1(Cc2cccc(F)c2)CCN(CC(O)CO)CC1 (centres undefined) | 90 | -2 | 0 | -8 | · | ·
O=C(NC(=S)Nc1ccc(N2CCOCC2)cc1)c1cccs1 | 108 | -14 | 0 | 60* | -4 | 3

Screening data deposited in PubChem BioAssay by several laboratories.
